The test system of series [1] is female Wistar rats. As to the kind of experiment: Acute oral toxicity. In kind it is in vivo. To be noted: 100 mg/kg, observed 48 h for mortality. An outline of the steps: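 Female Wistar rats were fasted overnight, then given the test compound orally as a single 100 mg/kg dose. Animals were watched for signs of morbidity […].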
The subject of series [2] is Vero cells. As to the kind of experiment: In vitro cytotoxicity assay on Vero cells. In kind it is cell-based, monkeys. To be noted: 100 μM, 24 h, 3000 Vero cells/well. The essentials:
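Vero cells, about 3000 per well at 90% confluency, were exposed to the test compound at 100 μM for 24 h at 37°C in a CO2 incubator. The percentage of metabolically active cells was compared with untreated control to give cytotoxicity. Three independent runs were done.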

As for `Cc1nc2ccccc2n1CC(=O)NN` [MBNHYD, 2-(2-methyl-1H-benzimidazol-1-yl) acetohydrazide], the toxicity in vivo entry in series [1] is on record as “non-toxic”. Moreover, the toxicity in vitro entry in series [2] was “non-toxic”.
For `Cc1nc2ccccc2n1CC(=O)NNc1ccccc1` [MBPHYD, 2-(2-methyl-1H-benzimidazol-1-yl)-N′-phenylacetohydrazide], the toxicity in vivo result in series [1] is on record as “non-toxic”. Moreover, the toxicity in vitro result in series [2] is on record as “non-toxic”.

Source of the values: publication PMC9647759 (Pharmaceutical Chemistry Journal, 2022).
